In ChEMBL document CHEMBL1649574, “Prevalence and characterization of heterogeneous vancomycin-intermediate Staphylococcus aureus isolates from 14 cities in China” (2009):

Tests used:
Assay type in all cases: functional
[1] = tested on: Staphylococcus aureus; assay: Antimicrobial activity against heterogeneous vancomycin-intermediate Staphylococcus aureus assessed as growth inhibition at MIC; parameters: scale not given: the % may be the effect or the level left
[2] = tested on: Staphylococcus aureus; assay: Antimicrobial activity against SCCmec type III vancomycin-intermediate Staphylococcus aureus isolate bd4768 by agar dilution method
How it was run: (§1)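 Agar-dilution MICs were measured on a subset of 200 blood MRSA isolates from China. Agents: oxacillin, rifampin, gentamicin, levofloxacin, erythromycin, vancomycin, teicoplanin, tigecycline, ceftobiprole and linezolid. Phenotype came from the PAP-AUC ratio of each isolate to S. aureus Mu3 (VSSA <0.9; hVISA 0.9 to 1.3; VISA ≥1.3), read on BHI agar with 0 to 8.0 mg/liter vancomycin after 48 h at 35°C.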

[3] = tested on: Staphylococcus aureus; assay: Antimicrobial activity against heterogeneous vancomycin-intermediate Staphylococcus aureus assessed as susceptible isolates by agar dilution method
How it was run: (§2)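 MICs by agar dilution for all 200 MRSA blood isolates (oxacillin, rifampin, gentamicin, levofloxacin, erythromycin, vancomycin, teicoplanin, tigecycline, ceftobiprole, linezolid). Isolates were grouped by PAP-AUC ratio against S. aureus Mu3: below 0.9 VSSA, 0.9 to 1.3 hVISA, 1.3 or more VISA.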

[4] = tested on: Staphylococcus aureus; assay: Antimicrobial activity against vancomycin-susceptible Staphylococcus aureus assessed as growth inhibition at 16 times MIC; parameters: scale not given: the % may be the effect or the level left
[5] = tested on: Staphylococcus aureus; assay: Antimicrobial activity against SCCmec type II vancomycin-intermediate Staphylococcus aureus isolate 4sy32 by agar dilution method; how it was run: as §1
[6] = tested on: Staphylococcus aureus; assay: Antimicrobial activity against heterogeneous vancomycin-intermediate Staphylococcus aureus by agar dilution method; how it was run: as §1
[7] = tested on: Staphylococcus aureus; assay: Antimicrobial activity against heterogeneous vancomycin-intermediate Staphylococcus aureus assessed as growth inhibition at 0.125 times MIC; parameters: scale not given: the % may be the effect or the level left
[8] = tested on: Staphylococcus aureus; assay: Antimicrobial activity against heterogeneous vancomycin-intermediate Staphylococcus aureus assessed as growth inhibition at 0.5 times MIC; parameters: scale not given: the % may be the effect or the level left
[9] = tested on: Staphylococcus aureus; assay: Antimicrobial activity against SCCmec type III vancomycin-intermediate Staphylococcus aureus isolate 5zjsau3 by agar dilution method; how it was run: as §1
[10] = tested on: Staphylococcus aureus; assay: Antimicrobial activity against SCCmec type III vancomycin-intermediate Staphylococcus aureus isolate 11b091 by agar dilution method; how it was run: as §1
[11] = tested on: Staphylococcus aureus; assay: Antimicrobial activity against SCCmec type II vancomycin-intermediate Staphylococcus aureus isolate 6zjsau7 by agar dilution method; how it was run: as §1
[12] = tested on: Staphylococcus aureus; assay: Antimicrobial activity against SCCmec type III vancomycin-intermediate Staphylococcus aureus isolate gz06051 by agar dilution method; how it was run: as §1
[13] = tested on: Staphylococcus aureus; assay: Antimicrobial activity against vancomycin-susceptible Staphylococcus aureus assessed as growth inhibition at 0.5 times MIC; parameters: scale not given: the % may be the effect or the level left
[14] = tested on: Staphylococcus aureus; assay: Antimicrobial activity against SCCmec type III vancomycin-intermediate Staphylococcus aureus isolate b6k1642 by agar dilution method; how it was run: as §1
[15] = tested on: Staphylococcus aureus; assay: Antimicrobial activity against SCCmec type II vancomycin-intermediate Staphylococcus aureus isolate 4sy39 by agar dilution method; how it was run: as §1
[16] = tested on: Staphylococcus aureus; assay: Antimicrobial activity against SCCmec type III vancomycin-intermediate Staphylococcus aureus isolate b6k7974 by agar dilution method; how it was run: as §1
[17] = tested on: Staphylococcus aureus; assay: Antimicrobial activity against heterogeneous vancomycin-intermediate Staphylococcus aureus assessed as intermediate isolates by agar dilution method; how it was run: as §2
[18] = tested on: Staphylococcus aureus; assay: Antimicrobial activity against vancomycin-susceptible Staphylococcus aureus assessed as growth inhibition at MIC; parameters: scale not given: the % may be the effect or the level left
[19] = tested on: Staphylococcus aureus; assay: Antimicrobial activity against vancomycin-susceptible Staphylococcus aureus by agar dilution method; how it was run: as §1
[20] = tested on: Staphylococcus aureus; assay: Antimicrobial activity against SCCmec type IV vancomycin-intermediate Staphylococcus aureus isolate 06b41 by agar dilution method; how it was run: as §1
[21] = tested on: Staphylococcus aureus; assay: Antimicrobial activity against SCCmec type III vancomycin-intermediate Staphylococcus aureus isolate b3k5923 by agar dilution method; how it was run: as §1
[22] = tested on: Staphylococcus aureus; assay: Antimicrobial activity against SCCmec type III vancomycin-intermediate Staphylococcus aureus isolate b5k3578 by agar dilution method; how it was run: as §1
[23] = tested on: Staphylococcus aureus; assay: Antimicrobial activity against SCCmec type II vancomycin-intermediate Staphylococcus aureus isolate 07b63 by agar dilution method; how it was run: as §1
[24] = tested on: Staphylococcus aureus; assay: Antimicrobial activity against heterogeneous vancomycin-intermediate Staphylococcus aureus assessed as growth inhibition at 4 times MIC; parameters: scale not given: the % may be the effect or the level left
[25] = tested on: Staphylococcus aureus; assay: Antimicrobial activity against vancomycin-susceptible Staphylococcus aureus assessed as growth inhibition at 0.25 times MIC; parameters: scale not given: the % may be the effect or the level left
[26] = tested on: Staphylococcus aureus; assay: Antimicrobial activity against SCCmec type III vancomycin-intermediate Staphylococcus aureus isolate b4k6307 by agar dilution method; how it was run: as §1
[27] = tested on: Staphylococcus aureus; assay: Antimicrobial activity against SCCmec type III vancomycin-intermediate Staphylococcus aureus isolate b3k2345 by agar dilution method; how it was run: as §1
[28] = tested on: Staphylococcus aureus; assay: Antimicrobial activity against SCCmec type III vancomycin-intermediate Staphylococcus aureus isolate sh07043 by agar dilution method; how it was run: as §1
[29] = tested on: Staphylococcus aureus; assay: Antimicrobial activity against SCCmec type II vancomycin-intermediate Staphylococcus aureus isolate sh06024 by agar dilution method; how it was run: as §1
[30] = tested on: Staphylococcus aureus; assay: Antimicrobial activity against heterogeneous vancomycin-intermediate Staphylococcus aureus assessed as growth inhibition at 16 times MIC; parameters: scale not given: the % may be the effect or the level left
[31] = tested on: Staphylococcus aureus; assay: Antimicrobial activity against heterogeneous vancomycin-susceptible Staphylococcus aureus assessed as susceptible isolates by agar dilution method; how it was run: as §2
[32] = tested on: Staphylococcus aureus; assay: Antimicrobial activity against SCCmec type III vancomycin-intermediate Staphylococcus aureus isolate zj07028 by agar dilution method; how it was run: as §1
[33] = tested on: Staphylococcus aureus; assay: Antimicrobial activity against SCCmec type III vancomycin-intermediate Staphylococcus aureus isolate gz07030 by agar dilution method; how it was run: as §1
[34] = tested on: Staphylococcus aureus; assay: Antimicrobial activity against SCCmec type III vancomycin-intermediate Staphylococcus aureus isolate gz06040 by agar dilution method; how it was run: as §1
[35] = tested on: Staphylococcus aureus; assay: Antimicrobial activity against SCCmec type III vancomycin-intermediate Staphylococcus aureus isolate xa07029 by agar dilution method; how it was run: as §1
[36] = tested on: Staphylococcus aureus; assay: Antimicrobial activity against heterogeneous vancomycin-intermediate Staphylococcus aureus assessed as growth inhibition at 0.25 times MIC; parameters: scale not given: the % may be the effect or the level left
[37] = tested on: Staphylococcus aureus; assay: Antimicrobial activity against SCCmec type III vancomycin-intermediate Staphylococcus aureus isolate b2k3421 by agar dilution method; how it was run: as §1
[38] = tested on: Staphylococcus aureus; assay: Antimicrobial activity against SCCmec type III vancomycin-intermediate Staphylococcus aureus isolate 13b16 by agar dilution method; how it was run: as §1
[39] = tested on: Staphylococcus aureus; assay: Antimicrobial activity against vancomycin-intermediate Staphylococcus aureus by agar dilution method; how it was run: as §1
[40] = tested on: Staphylococcus aureus; assay: Antimicrobial activity against SCCmec type II vancomycin-intermediate Staphylococcus aureus isolate b2k4781 by agar dilution method; how it was run: as §1
[41] = tested on: Staphylococcus aureus; assay: Antimicrobial activity against SCCmec type III vancomycin-intermediate Staphylococcus aureus isolate 15b52 by agar dilution method; how it was run: as §1
[42] = tested on: Staphylococcus aureus; assay: Antimicrobial activity against heterogeneous vancomycin-intermediate Staphylococcus aureus assessed as growth inhibition at 2 times MIC; parameters: scale not given: the % may be the effect or the level left
[43] = tested on: Staphylococcus aureus; assay: Antimicrobial activity against vancomycin-susceptible Staphylococcus aureus assessed as growth inhibition at 0.125 times MIC; parameters: scale not given: the % may be the effect or the level left
[44] = tested on: Staphylococcus aureus; assay: Antimicrobial activity against SCCmec type III vancomycin-intermediate Staphylococcus aureus isolate gs07022 by agar dilution method; how it was run: as §1
[45] = tested on: Staphylococcus aureus; assay: Antimicrobial activity against heterogeneous vancomycin-susceptible Staphylococcus aureus assessed as intermediate isolates by agar dilution method
[46] = tested on: Staphylococcus aureus; assay: Antimicrobial activity against SCCmec type III vancomycin-intermediate Staphylococcus aureus isolate b5k3529 by agar dilution method; how it was run: as §1
[47] = tested on: Staphylococcus aureus; assay: Antimicrobial activity against vancomycin-susceptible Staphylococcus aureus assessed as growth inhibition at 4 times MIC; parameters: scale not given: the % may be the effect or the level left
[48] = tested on: Staphylococcus aureus; assay: Antimicrobial activity against vancomycin-susceptible Staphylococcus aureus assessed as growth inhibition at 2 times MIC; parameters: scale not given: the % may be the effect or the level left

Nc1nc(/C(=N/O)C(=O)N[C@@H]2C(=O)N3C(C(=O)O)=C(/C=C4\CCN([C@@H]5CCNC5)C4=O)CS[C@H]23)ns1 [CEFTOBIPROLE]
2.31%: Activity [25]
0%: Activity [7] | Activity [17] | Activity [36] | Activity [43] | Activity [45]
100%: Activity [3] | Activity [4] | Activity [24] | Activity [30] | Activity [31] | Activity [47] | Activity [48]
4 µg/mL: MIC [11]
2 µg/mL: MIC [2] | MIC50 [6] | MIC90 [6] | MIC [10] | MIC [12] | MIC [14] | MIC [16] | MIC50 [19] | MIC90 [19] | MIC [21] | MIC [22] | MIC [27] | MIC [28] | MIC [29] | MIC [32] | MIC [33] | MIC [35] | MIC [37] | MIC [40] | MIC [41] | MIC [46]
11.1%: Activity [8]
0.5 µg/mL: MIC [5] | MIC [9] | MIC [15] | MIC [39]
96.3%: Activity [42]
33.3%: Activity [1]
1 µg/mL: MIC [20] | MIC [23] | MIC [26] | MIC [34] | MIC [38] | MIC [44]
27.2%: Activity [18]
4.62%: Activity [13]
